Shown are actives, neighbours in structure and some others; about 1.3% of the full set was active somewhere.
AF4-AF9 inh = inhibitors of human MLL-AF4/AF9 interaction; inhibition, % at 10 µM; AlphaScreen, biotin-AF4 peptide binding to FLAG-AF9; AID 651704; 0.47% of 350,000 active;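 active means every replicate reaching a set inhibition limit, whatever the replicate mean, cut at about 25% in these data; inconclusive means mean inhibition reaches that limit but some replicates miss it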;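 further: 0% = plate neutral control median and 100% = total signal loss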
Target sequence (P42568 whole entry, looked up): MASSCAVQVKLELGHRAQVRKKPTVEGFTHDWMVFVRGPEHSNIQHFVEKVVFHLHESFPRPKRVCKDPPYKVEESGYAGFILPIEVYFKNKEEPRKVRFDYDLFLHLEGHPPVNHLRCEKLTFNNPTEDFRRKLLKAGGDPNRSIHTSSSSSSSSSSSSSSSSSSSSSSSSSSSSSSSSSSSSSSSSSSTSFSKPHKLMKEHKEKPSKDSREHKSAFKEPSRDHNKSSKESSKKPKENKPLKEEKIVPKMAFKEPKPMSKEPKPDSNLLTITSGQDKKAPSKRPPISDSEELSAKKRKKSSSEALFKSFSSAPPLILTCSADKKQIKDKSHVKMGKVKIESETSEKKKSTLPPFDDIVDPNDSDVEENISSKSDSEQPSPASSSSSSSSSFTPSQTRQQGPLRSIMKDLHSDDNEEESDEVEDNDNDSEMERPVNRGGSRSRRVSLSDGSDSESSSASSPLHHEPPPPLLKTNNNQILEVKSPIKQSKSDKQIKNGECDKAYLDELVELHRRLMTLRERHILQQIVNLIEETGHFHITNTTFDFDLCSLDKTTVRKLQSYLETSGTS
FN deposit inh = fibronectin deposition inhibition; AH1F fibroblasts, Alexa488-fibronectin deposition fluorescence, overnight; inhibition, % at 12.6 µM; 0.086% of 350,000 active;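 active means mean inhibition across replicates of 30% or more, regardless of how many single replicates reach that level; inconclusive means mean under 30% yet at least half of replicates reach 30%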;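 further: positive control wells lacked labelled fibronectin entirely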
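Material: AH1F fibroblast monolayer depositing Alexa488-labelled fibronectin into matrix | Input: 10000 AH1F cells/well | Medium: DMEM plus 2% serum, read in PBS | Reagent: Alexa488-fibronectin, 24 nM final in well | Compound dosing: One dose per compound, pinned | Schedule: 1 h adhesion, overnight exposure | Measured by: Fluorescence at 485 nm excitation, 525 nm emission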
SIRT5 inh = inhibitors of human sirtuin-5 desuccinylase; Q9NXA8; Purified SirT5, succinyl-peptide AMC, trypsin-coupled fluorescence; inhibition, % at 15 µM; 1.1% of 330,000 active; AID 652115; in the data active means inhibition above about 15%; inconclusive means no clear call, values can overlap the other calls
PDI inh = PDI (human) enzyme inhibition; P07237; PDI insulin aggregation turbidity, A650, 90 min; inhibition, % at 10 µM; 0.052% of 350,000 active; AID 588391;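 active means mean inhibition across replicates of 30% or more, whatever share of single replicates reach that level; inconclusive means mean inhibition below 30% while every single replicate reaches 30%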
ERp5 block = inhibitors of human ERp5; Q15084; inhibition, % at 9.99 µM; ERp5 insulin aggregation, absorbance 650 nm, 90 min; 0.05% of 350,000 active;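 active means mean replicate inhibition above about 25%, with every replicate also reaching it, limit read from the data, passing the limit was not always enough; inconclusive means only one of those two criteria met; inactive means neither criterion met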
Numbers without * were called inactive; ! = not active in a repeat.

How did CCc1nc2ccc(C(=O)NCc3ccccc3OC)cn2c1N(C)Cc1ccc(N(C)C)cc1 do in these assays?
AF4-AF9 inh: 26*; FN deposit inh: 2; SIRT5 inh: -1; PDI inh: 20; ERp5 block: -9

Results for O=C1O[C@@H](c2ccccc2)[C@@H](c2ccccc2)N2[C@@H](c3ccc(OCCO)cc3)[C@]3(C(=O)Nc4ccc(C#CC5=CCCCC5)cc43)[C@@H](C(=O)N3CCN(c4ncccn4)CC3)[C@H]12 ?
AF4-AF9 inh: -1; SIRT5 inh: 7; ERp5 block: 0

Results for COc1ccccc1-c1ccc2c(c1)O[C@H](CN(C)S(=O)(=O)c1ccc(F)cc1)[C@@H](C)CN([C@@H](C)CO)S2(=O)=O ?
AF4-AF9 inh: 0; SIRT5 inh: 23*; ERp5 block: 0

Results for COc1ccccc1N1CCN(C(=O)C(=O)N/N=C/c2cccc(O)c2)CC1 ?
FN deposit inh: -10; PDI inh: 36*

How did CCCC#Cc1ccc2c(c1)O[C@@H](CN(C)C(=O)Nc1ccc(OC)cc1)[C@H](C)CN([C@@H](C)CO)S2(=O)=O do in these assays?
AF4-AF9 inh: 0; SIRT5 inh: 10; ERp5 block: 17

How did CCOc1ccc(C(C(=O)NCC2CCCO2)N(Cc2cccs2)C(=O)c2snc(C(N)=O)c2N)cc1 (stereo unspecified) do in these assays?
AF4-AF9 inh: -2; FN deposit inh: -2; SIRT5 inh: 25*; PDI inh: 5; ERp5 block: 0

Results for O=C1CN(C(=O)NCCC(=O)NC2CCCCC2)c2ccccc2N1 ?
AF4-AF9 inh: -2; FN deposit inh: -8; SIRT5 inh: -2; PDI inh: -3; ERp5 block: 4

Results for O=C(NCc1ccccc1Cl)NCc1ccccc1Cl ?
AF4-AF9 inh: 32*; FN deposit inh: 10; SIRT5 inh: -5; PDI inh: 4; ERp5 block: 3

Results for Nc1c(C(=O)OCC(=O)Nc2ccccc2Br)[nH]c(=O)[nH]c1=O ?
AF4-AF9 inh: -3; FN deposit inh: 3; PDI inh: 7; ERp5 block: 8

What do the screens show for `O=[N+]([O-])c1ccc(Cl)c(-c2ccc(/C=N/n3cnnc3)o2)c1`?
AF4-AF9 inh: -14; FN deposit inh: -9; SIRT5 inh: 0; PDI inh: 1; ERp5 block: 0

What do the screens show for `Cc1ccc2oc(C(=O)N(Cc3ccc(N(C)C)cc3)CC3CCCO3)c(C)c2c1` (stereo unspecified)?
AF4-AF9 inh: 28*; FN deposit inh: 6; SIRT5 inh: -1; PDI inh: -10; ERp5 block: 3

What do the screens show for `Cc1ccc(S(=O)(=O)NCCCC(=O)N2CCC(C)CC2)cc1`?
AF4-AF9 inh: 2; FN deposit inh: -3; SIRT5 inh: 2; PDI inh: 2; ERp5 block: 0

How did O=C(Cn1cnc2ccc(Cl)cc2c1=O)c1cccs1 do in these assays?
PDI inh: 4

How did C[C@H](CO)N1C[C@H](C)[C@H](CN(C)Cc2ccccc2)Oc2ncc(C#CCN(C)C)cc2C1=O do in these assays?
AF4-AF9 inh: -5; FN deposit inh: 5; SIRT5 inh: 19*!; ERp5 block: 6

How did COc1ccc(/C=N/Nc2nccnc2Cl)cc1 do in these assays?
PDI inh: 6

Results for OC[C@@H]1[C@@H](c2ccccc2)C2(CN(Cc3nccs3)C2)N1Cc1ccncc1 ?
AF4-AF9 inh: 7; SIRT5 inh: 16*; ERp5 block: 3

How did C[C@H](CO)N1C[C@H](C)[C@H](CN(C)CC2CCCCC2)Oc2ccc(NS(=O)(=O)c3ccc(Cl)cc3)cc2CC1=O do in these assays?
AF4-AF9 inh: 13; SIRT5 inh: 29*; ERp5 block: 2

What do the screens show for `O=C1CN(C(=O)CSc2nc(-c3ccc(Cl)cc3)cs2)c2ccccc2N1`?
AF4-AF9 inh: 3; FN deposit inh: 8; SIRT5 inh: 15*; PDI inh: -7; ERp5 block: 2

How did Cc1ccccc1C(=O)N1CCN(c2ccc(NC(=O)c3ccccc3[N+](=O)[O-])cc2)CC1 do in these assays?
AF4-AF9 inh: 0; FN deposit inh: -4; SIRT5 inh: 19*; PDI inh: -5; ERp5 block: -1

How did COc1cc(/C=N/NC(=O)c2ccc(NS(=O)(=O)c3cccs3)cc2)cc(OC)c1O do in these assays?
AF4-AF9 inh: 2; FN deposit inh: -1; SIRT5 inh: 5; PDI inh: -6; ERp5 block: -1

What do the screens show for `O=C(NCCc1ccncc1)[C@H]1[C@H](CO)[C@H]2Cn3c(ccc(-c4ccc(F)cc4)c3=O)[C@@H]1N2`?
AF4-AF9 inh: -41; SIRT5 inh: -28; ERp5 block: -1

Results for COc1ccc(-n2c(=S)[nH]c3c(oc4ccccc43)c2=O)cc1 ?
FN deposit inh: -2; PDI inh: 4

Results for CCOC(=O)c1cnc2nc(C)nn2c1N ?
AF4-AF9 inh: -2; FN deposit inh: -1; SIRT5 inh: 69*; PDI inh: -2; ERp5 block: 3

Results for O=C1NCCC12C(=O)Nc1ccccc12 (stereo unspecified) ?
AF4-AF9 inh: 6; ERp5 block: 10

How did COCC(=O)Nc1ccc2c(c1)C(=O)N(C)C[C@@H](OC)[C@@H](C)CN(C(=O)c1ccccn1)[C@@H](C)CO2 do in these assays?
AF4-AF9 inh: 2; FN deposit inh: 2; SIRT5 inh: 4; ERp5 block: -2

What do the screens show for `C/C=C/c1ccc2c(c1)O[C@@H](CN(C)C(=O)c1ccc3c(c1)OCO3)[C@@H](C)CN([C@H](C)CO)S2(=O)=O`?
AF4-AF9 inh: 2; FN deposit inh: -12; SIRT5 inh: 3; ERp5 block: -3

Results for C[C@@H]1CN([C@H](C)CO)S(=O)(=O)c2ccc(C#Cc3ccc(F)cc3)cc2O[C@H]1CN(C)C(=O)NC1CCCCC1 ?
AF4-AF9 inh: 0; FN deposit inh: 13; SIRT5 inh: 18*; ERp5 block: -8

How did COc1ccc(C(=O)N2c3cc4c(cc3C(C)=CC2(C)C)OCO4)cc1 do in these assays?
AF4-AF9 inh: 32*; FN deposit inh: 12; PDI inh: 5

How did CCOC(=O)[C@]12CCC=C1N(CCC1=CCCCC1)C(=O)[C@H](CC(=O)N1CCCC1)C2 do in these assays?
AF4-AF9 inh: -5; SIRT5 inh: -4; ERp5 block: 0

How did Cc1nc(S(=O)(=O)NC2CCCCC2)c(C#N)c(C)c1Cl do in these assays?
PDI inh: 0

Results for O=C(COc1ccccc1)NCC(c1ccco1)N1CCN(c2ccccc2F)CC1 (stereo unspecified) ?
AF4-AF9 inh: 3; FN deposit inh: -4; SIRT5 inh: -4; PDI inh: 6; ERp5 block: -6

What do the screens show for `C/C(N)=C(/C#N)C(=O)CSc1nnc(Nc2ccccc2C)s1`?
PDI inh: 4
